Activity calls are given as the source filed them. The rule behind the calls is not given here.
Key:
[1] = Binding affinity to HP duplex DNA 1 (unknown origin) containing c-Myc P2 promoter sequence incubated for 12 hrs at 37 degC in presence of 50 mM pH 7.2 HEPES buffer containing 10 mM MgCl2, 100 mM NaCl and 10% sucrose
[2] = Binding affinity to fluorescently-labeled HP duplex DNA 2 (unknown origin) containing HIV2 nef gene assessed as formation of stable triplexes at 40 uM in presence of 40 uM RNA 1 (5'-CACCACCACCACC-3') by gel mobility shift assay
[3] = Binding affinity to HP duplex DNA 2 (unknown origin) containing HIV2 nef gene sequence incubated for 12 hrs at 37 degC in presence of 50 mM pH 7.2 HEPES buffer containing 10 mM MgCl2, 100 mM NaCl and 10% sucrose
Outline: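 Oligonucleotide binding to a 5'-FAM-labeled hairpin duplex bearing the HIV2 nef sequence. Incubation was 12 h at 37 °C in 50 mM HEPES (pH 7.2) with 10 mM MgCl2, 100 mM NaCl and 10% sucrose. Kd reported in µM.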

[4] = (§1) Binding affinity to fluorescently-labeled mismatched HP duplex DNA 8 (unknown origin) containing HIV2 nef gene assessed as formation of stable triplexes at 100 uM incubated for 12 hrs at 37 degC in presence of 50 mM pH 7.2 HEPES buffer containing 10 mM MgCl2, 100 mM NaCl and 10% sucrose by gel mobility shift assay
Outline: (§2)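 Triplex formation by gel shift. Oligonucleotide at 100 µM was mixed with fluorescently labeled hairpin duplex at 40 nM in 50 mM HEPES (pH 7.2), 10 mM MgCl2, 100 mM NaCl and 10% sucrose for 12 h at 37 °C. Complexes were resolved on a 15% nondenaturing polyacrylamide gel.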

[5] = as §1, with “4” for “8”; outline: as §2
[6] = as §1, with “3” for “8”; outline: as §2
[7] = as §1, with “7” for “8”; outline: as §2
[8] = Binding affinity to HP duplex DNA 2 (unknown origin) containing HIV2 nef gene sequence incubated for 12 hrs at 37 degC in presence of 50 mM pH 7.2 HEPES buffer containing 10 mM MgCl2, 100 mM KCl and 10% sucrose
[9] = as §1, with “fluorescently-labeled” for “fluorescently-labeled mismatched”, “2” for “8”; outline: as §2
[10] = Binding affinity to fluorescently-labeled HP duplex DNA 2 (unknown origin) containing HIV2 nef gene assessed as formation of stable triplexes at 40 uM by gel mobility shift assay
[11] = as §1, with “5” for “8”; outline: as §2
[12] = as §1, with “6” for “8”; outline: as §2

Row | Kd [1] [nM] | Activity [2] | Kd [3] [nM] | Kd [4] [nM] | Activity [5] | Activity [6] | Activity [7] | Kd [8] [nM] | Activity [9] | Activity [10] | Activity [11] | Activity [12] | Compound
1 | 7300 | – | – | – | – | – | – | – | – | – | – | – | Cc1cn([C@H]2C[C@H](OP(=O)(O)OC[C@H]3O[C@@H](n4cnc5c(=S)[nH]c(N)nc54)C[C@@H]3OP(=O)(O)OC[C@H]3O[C@@H](n4cnc5c(=S)[nH]c(N)nc54)C[C@@H]3OP(=O)(O)OC[C@H]3O[C@@H](n4cnc5c(=S)[nH]c(N)nc54)C[C@@H]3OP(=O)(O)OC[C@H]3O[C@@H](n4cc(C)c(=O)[nH]c4=O)C[C@@H]3OP(=O)(O)OC[C@H]3O[C@@H](n4cnc5c(=S)[nH]c(N)nc54)C[C@@H]3OP(=O)(O)OC[C@H]3O[C@@H](n4cnc5c(=S)[nH]c(N)nc54)C[C@@H]3OP(=O)(O)OC[C@H]3O[C@@H](n4cnc5c(=S)[nH]c(N)nc54)C[C@@H]3OP(=O)(O)OC[C@H]3O[C@@H](n4cc(C)c(=O)[nH]c4=O)C[C@@H]3OP(=O)(O)OC[C@H]3O[C@@H](n4cnc5c(=S)[nH]c(N)nc54)C[C@@H]3OP(=O)(O)OC[C@H]3O[C@@H](n4cnc5c(=O)[nH]c(N)nc54)[C@H](O)[C@@H]3O)[C@@H](CO)O2)c(=O)[nH]c1=O
2 | 670 | – | – | – | – | – | – | – | – | – | – | – | Cc1cn([C@H]2C[C@H](OP(=O)(O)OC[C@H]3O[C@@H](n4cnc5c(=S)[nH]c(N)nc54)C[C@@H]3OP(=O)(O)OC[C@H]3O[C@@H](n4cnc5c(=S)[nH]c(N)nc54)C[C@@H]3OP(=O)(O)OC[C@H]3O[C@@H](n4cnc5c(=S)[nH]c(N)nc54)C[C@@H]3OP(=O)(O)OC[C@H]3O[C@@H](n4cc(C)c(=S)[nH]c4=O)C[C@@H]3OP(=O)(O)OC[C@H]3O[C@@H](n4cnc5c(=S)[nH]c(N)nc54)C[C@@H]3OP(=O)(O)OC[C@H]3O[C@@H](n4cnc5c(=S)[nH]c(N)nc54)C[C@@H]3OP(=O)(O)OC[C@H]3O[C@@H](n4cnc5c(=S)[nH]c(N)nc54)C[C@@H]3OP(=O)(O)OC[C@H]3O[C@@H](n4cc(C)c(=S)[nH]c4=O)C[C@@H]3OP(=O)(O)OC[C@H]3O[C@@H](n4cnc5c(=S)[nH]c(N)nc54)C[C@@H]3OP(=O)(O)OC[C@H]3O[C@@H](n4cnc5c(=O)[nH]c(N)nc54)[C@H](O)[C@@H]3O)[C@@H](CO)O2)c(=O)[nH]c1=S
3 | – | Active | 400 | > 100000 | inactive | inactive | inactive | 200 | Active | Active | inactive | inactive | Cc1cn([C@H]2C[C@H](OP(=O)(O)OC[C@H]3O[C@@H](n4cnc5c(=O)[nH]c(N)nc54)[C@H](O)[C@@H]3O)[C@@H](COP(=O)(O)O[C@H]3C[C@H](n4cnc5c(=S)[nH]c(N)nc54)O[C@@H]3COP(=O)(O)O[C@H]3C[C@H](n4cnc5c(=S)[nH]c(N)nc54)O[C@@H]3COP(=O)(O)O[C@H]3C[C@H](n4cc(C)c(=S)[nH]c4=O)O[C@@H]3COP(=O)(O)O[C@H]3C[C@H](n4cnc5c(=S)[nH]c(N)nc54)O[C@@H]3COP(=O)(O)O[C@H]3C[C@H](n4cnc5c(=S)[nH]c(N)nc54)O[C@@H]3COP(=O)(O)O[C@H]3C[C@H](n4cc(C)c(=S)[nH]c4=O)O[C@@H]3COP(=O)(O)O[C@H]3C[C@H](n4cnc5c(=S)[nH]c(N)nc54)O[C@@H]3COP(=O)(O)O[C@H]3C[C@H](n4cnc5c(=S)[nH]c(N)nc54)O[C@@H]3COP(=O)(O)O[C@H]3C[C@H](n4cc(C)c(=S)[nH]c4=O)O[C@@H]3COP(=O)(O)O[C@H]3C[C@H](n4cnc5c(=S)[nH]c(N)nc54)O[C@@H]3COP(=O)(O)O[C@H]3C[C@H](n4cnc5c(=S)[nH]c(N)nc54)O[C@@H]3CO)O2)c(=O)[nH]c1=O

Source: ChEMBL document CHEMBL2311479, “Remarkable stabilization of antiparallel DNA triplexes by strong stacking effects of consecutively modified nucleobases containing thiocarbonyl groups” (Bioorg Med Chem Lett, 2013)
